The source of these data is ChEMBL document CHEMBL2150881, “JD-5006 and JD-5037: peripherally restricted (PR) cannabinoid-1 receptor blockers related to SLV-319 (Ibipinabant) as metabolic disorder therapeutics devoid of CNS liabilities” (Bioorg Med Chem Lett, 2012).

Calls of active or inactive are those of the source. The rule behind the calls is not given here.

In data set [1] the test system is MDCK. As to the kind of experiment: Efflux ratio of permeability from […] in MDR expressing MDCK cells. The format is ADME, cell-based, Canis lupus familiaris. The conditions noted are these: dog, mdck.
The target in another data set is Cannabinoid receptor 2 (Homo sapiens, UniProt P34972). As to the kind of experiment: Displacement of 3[H]ligand from recombinant human CB2 receptor. In outline: (§1)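 Radioligand displacement from human recombinant CB1 and CB2 protein by a [³H] ligand. Initial screen at two concentrations in duplicate, with values >100 nM estimated. Percent inhibition read at 100 nM. IC₅₀ taken from four-point concentration curves run in duplicate.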

For data set [2], the target named is T1, Cannabinoid receptor 1 (Homo sapiens, UniProt P21554). As to the kind of experiment: Displacement of 3[H]ligand from recombinant human CB1 receptor. In outline:
as §1

The subject of data set [3] is MDCK. As to the kind of experiment: (§2) Apparent permeability from apical to basolateral side in MDR expressing MDCK cells by LC-MS-MS analysis. The data set is classed as ADME, cell-based, Canis lupus familiaris. As to conditions: dog, mdck. In a few lines: (§3)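 Permeability measured across MDR-MDCK kidney cell monolayers, giving apparent permeability (Papp) in the apical-to-basolateral and basolateral-to-apical directions.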

For data set [4], the system named is MDCK. As to the kind of experiment: (§4) Apparent permeability from basolateral to apical side in MDR expressing MDCK cells by LC-MS-MS analysis. The data set is classed as ADME, cell-based, Canis lupus familiaris. The conditions noted are these: dog, mdck. In outline:
as §3

The test system of the next data set is Brain. In words: Drug uptake in chow fed mouse brain assessed per gram of tissue at 100 mg/kg, po for 3 days measured 1 hr post last dose. The format is ADME, organism-based. Also on record: dose 100 mg/kg, route oral. The conditions noted are these: in vivo. In outline:
(§5)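 Chow-fed mice were dosed orally at 100 or 20 mg/kg for 3 consecutive days. Plasma and brain were taken 1 h after the last dose. Proteins were precipitated with 3× volume ice-cold acetonitrile containing internal standard, then centrifuged 15 min at 4 °C. Analysis by LC/MS/MS against calibrators in plasma or brain homogenate (1000 to 1.6 nM). Brain is given as ng/gm and also as % of plasma.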

Data set [5] in a line: as §2. The data set is classed as ADME, cell-based, Canis lupus familiaris. The conditions noted are these: dog, MDCK-MDR1. In outline:
as §3

Data set [6] can be described thus: as §4. As to conditions: dog, MDCK-MDR1. The format is ADME, cell-based, Canis lupus familiaris. In a few lines: as §3
Data set [7] can be described thus: Plasma concentration in chow fed mouse at 100 mg/kg, po for 3 days measured after 1 hr post last dose. The format is ADME, organism-based. Also on record: dose 100 mg/kg, route oral. In outline: as §5
Data set [8] relates to Mus musculus. In words: In vivo receptor occupancy at CB1 receptor in mouse hippocampus assessed as inhibition of [3H]SR141716A binding at 30 mg/kg, po for 3 days measured after 1 hr post last dose. The format is functional. In a few lines: (§6)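 Chow-fed mice dosed orally once daily at 3 or 30 mg/kg for 3 consecutive days, killed 1 h after the last dose. [3H]SR141716A was given by lateral tail-vein injection 30 min before euthanasia. Hippocampus, cerebellum and brain stem (reference region) were scintillation-counted as DPM/mg. Binding potential = (receptor − reference)/reference. Occupancy (%) = 100 × (vehicle BP − drug BP)/vehicle BP. 5 animals per dose.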

The test system of data set [9] is Mus musculus. In words: In vivo receptor occupancy at CB1 receptor in mouse hippocampus assessed as inhibition of [3H]SR141716A binding at 3 mg/kg, po for 3 days measured after 1 hr post last dose. The format is functional. In a few lines:
as §6

The subject of data set [10] is Mus musculus. As to the kind of experiment: In vivo receptor occupancy at CB1 receptor in mouse cerebellum assessed as inhibition of [3H]SR141716A binding at 3 mg/kg, po for 3 days measured after 1 hr post last dose. The format is functional. In outline: as §6
Data set [11] has as its system Mus musculus. As to the kind of experiment: Antidiabetic activity in high fat diet-fed diabetes mouse model assessed as […] in insulin sensitivity at 20 mg/kg for 7 days by glucose tolerance test. The format is functional, organism-based. Also on record: dose 20 mg/kg.
The test system of data set [12] is Mus musculus. As to the kind of experiment: Antidiabetic activity in high fat diet-fed diabetes mouse model assessed as reduction in glucose level at 20 mg/kg for 7 days by glucose tolerance test. More on the design: dose 20 mg/kg. The data set is classed as functional, organism-based. In a few lines:
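Mice kept on high-fat diet for 14 weeks were given 20 mg/kg PO for seven days. They were then challenged with glucose at 2 g/kg body weight, and glucose elimination was followed.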

Data set [13] deals with Mus musculus. In words: Antidyslipidemic activity in DIO mouse model assessed as reduction in terminal fasting triglyceride level at 3 mg/kg, po for 21 days. The data set is classed as functional. Also on record: scale not given: the % may be the effect or the level left. In outline: (§7)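 Diet-induced obese mice dosed orally at 3, 10 and 30 mg/kg for 21 days alongside vehicle controls. Plasma triglycerides, ALT and terminal liver weight were measured at the end of dosing. p-values were given for each dose.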

For data set [14], the target named is Cannabinoid receptor 1 (Mus musculus) (UniProt P47746). As to conditions: Cerebellum, 30 mg/kg.
The subject of data set [15] is Mus musculus. In words: Antidyslipidemic activity in DIO mouse model assessed as reduction in terminal fasting triglyceride level at 30 mg/kg, po for 21 days. The format is functional. More on the design: scale not given: the % may be the effect or the level left. In outline: as §7
Data set [16] deals with Mus musculus. As to the kind of experiment: Antidyslipidemic activity in DIO mouse model assessed as reduction in terminal liver weight at 3 to 30 mg/kg, po for 21 days. The format is functional. More on the design: scale not given: the % may be the effect or the level left. The conditions noted are these: dose mg/kg 3-30. In outline: as §7
In data set [17] the test system is Mus musculus. In words: Antidyslipidemic activity in DIO mouse model assessed as reduction in terminal ALT level at 3 to 30 mg/kg, po for 21 days. The format is functional. Also on record: scale not given: the % may be the effect or the level left. The conditions noted are these: dose mg/kg 3-30. In outline: as §7
The nature of data set [18]: Plasma concentration in chow fed mouse at 20 mg/kg, po for 3 days measured after 1 hr post last dose. The data set is classed as ADME, organism-based. Also on record: dose 20 mg/kg, route oral. In outline: as §5
Data set [19] in a line: Drug uptake in chow fed mouse brain at 20 mg/kg, po for 3 days measured after 1 hr post last dose. More on the design: dose 20 mg/kg, route oral. As to conditions: read-out: Drug uptake. The data set is classed as ADME, organism-based. In a few lines:
as §5

The subject of data set [20] is Mus musculus. In words: Antidyslipidemic activity in DIO mouse model assessed as reduction in terminal fasting triglyceride level at 3 to 30 mg/kg, po for 21 days. The data set is classed as functional. Also on record: scale not given: the % may be the effect or the level left. As to conditions: dose mg/kg 3-30. In outline:
as §7

For data set [21], the target named is T1, Cannabinoid receptor 1. In words: Inverse agonist activity against CB1 receptor expressed in human CHO cells assessed as effect on forskolin-stimulated cAMP level. The format is functional, cell-based. (In general: Cyclic AMP is a second messenger, typically raised through Gs and lowered through Gi signalling.)

Sequence of Cannabinoid receptor 2 (P34972 whole entry): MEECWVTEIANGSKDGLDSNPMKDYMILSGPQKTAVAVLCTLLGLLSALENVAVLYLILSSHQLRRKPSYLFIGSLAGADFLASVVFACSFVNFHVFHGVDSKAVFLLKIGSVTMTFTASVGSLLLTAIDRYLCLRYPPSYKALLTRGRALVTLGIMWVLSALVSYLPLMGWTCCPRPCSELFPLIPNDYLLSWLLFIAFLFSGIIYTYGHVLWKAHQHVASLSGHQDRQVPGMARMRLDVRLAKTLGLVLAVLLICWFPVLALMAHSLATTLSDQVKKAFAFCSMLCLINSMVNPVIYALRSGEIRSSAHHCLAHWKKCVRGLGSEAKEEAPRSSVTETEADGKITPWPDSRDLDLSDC
T1 sequence (P21554 whole entry): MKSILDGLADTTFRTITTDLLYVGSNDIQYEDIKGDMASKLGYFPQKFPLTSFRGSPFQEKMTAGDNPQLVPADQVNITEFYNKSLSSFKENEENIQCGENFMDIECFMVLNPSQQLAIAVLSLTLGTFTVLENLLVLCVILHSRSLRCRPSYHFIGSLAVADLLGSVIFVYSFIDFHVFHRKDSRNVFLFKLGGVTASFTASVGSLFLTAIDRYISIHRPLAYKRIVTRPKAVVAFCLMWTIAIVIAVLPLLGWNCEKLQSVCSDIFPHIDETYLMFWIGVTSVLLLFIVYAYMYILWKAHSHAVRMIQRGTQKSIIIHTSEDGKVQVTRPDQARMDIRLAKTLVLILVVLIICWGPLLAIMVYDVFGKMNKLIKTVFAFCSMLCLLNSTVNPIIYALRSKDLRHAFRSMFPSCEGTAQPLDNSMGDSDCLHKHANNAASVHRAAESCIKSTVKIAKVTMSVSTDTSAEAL
Sequence of Cannabinoid receptor 1 (Mus musculus) (P47746 whole entry): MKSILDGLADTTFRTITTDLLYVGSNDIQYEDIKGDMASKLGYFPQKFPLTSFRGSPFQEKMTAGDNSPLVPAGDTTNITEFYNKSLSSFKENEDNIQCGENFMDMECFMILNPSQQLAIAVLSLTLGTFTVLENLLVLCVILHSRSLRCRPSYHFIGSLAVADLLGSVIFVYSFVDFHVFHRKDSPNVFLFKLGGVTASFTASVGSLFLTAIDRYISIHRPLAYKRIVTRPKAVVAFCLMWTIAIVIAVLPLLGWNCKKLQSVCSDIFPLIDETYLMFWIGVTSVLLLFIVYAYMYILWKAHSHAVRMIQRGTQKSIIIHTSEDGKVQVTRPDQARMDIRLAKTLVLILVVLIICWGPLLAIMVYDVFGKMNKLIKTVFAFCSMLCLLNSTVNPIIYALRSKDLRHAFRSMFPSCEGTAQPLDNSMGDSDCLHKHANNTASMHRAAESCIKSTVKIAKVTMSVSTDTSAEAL

As a reminder, the IC50 is the concentration that gives 50% inhibition. Consider `NC(=O)CNC(=O)CN/C(=N\S(=O)(=O)c1ccc(Cl)cc1)N1CC(c2ccccc2)C(c2ccc(Cl)cc2)=N1` (stereo not drawn), for which the Ratio in the data set on MDCK [1] is recorded as 112. Also, the values for the IC50 on Cannabinoid receptor 2 and at Cannabinoid receptor 1 [2] were greater than 5 µM and 0.025 µM, respectively. In addition, the Papp was found to be 0.2 ucm/s in the data set on MDCK [3] and 22.3 ×10⁻⁶ cm/s in the data set on MDCK [4].

Broadly, the Papp A→B is the apparent permeability from the apical to the basolateral side of a cell layer. A word on the Papp B→A: it is how fast a substance crosses the layer from the basolateral side. With `CC(C)[C@H](N/C(=N\S(=O)(=O)c1ccc(Cl)cc1)N1CC(c2ccccc2)C(c2ccc(Cl)cc2)=N1)C(N)=O` (stereo partly drawn), the results for the IC50 on Cannabinoid receptor 2 and on Cannabinoid receptor 1 [2] were greater than 1 µM and 0.002 µM, respectively. Moreover, in the data set with Brain (BLD = below limit of detection), the Drug uptake result is recorded as “BLD”. Further, the Papp A→B in data set [5] amounted to 1.08 ×10⁻⁶ cm/s. In addition, in [6], the Papp B→A turned out to be 16.6 ×10⁻⁶ cm/s. Also, the concentration at 1 h in [7] is 3850 ng/mL.

`CNC(=NS(=O)(=O)c1ccc(Cl)cc1)N1CC(c2ccccc2)C(c2ccc(Cl)cc2)=N1` (racemic) [RAC-IBIPINABANT] registered a Drug uptake with Brain of 2080 ng/g. Also, in data set [5], the Papp A→B turned out to be 9.45 ×10⁻⁶ cm/s. The Papp B→A in data set [6] stood at 10 ×10⁻⁶ cm/s. Moreover, the concentration at 1 h in data set [7] was 5130 ng/mL.

In the case of `NC(=O)CN=C(NS(=O)(=O)c1ccc(Cl)cc1)N1CC(c2ccccc2)C(c2ccc(Cl)cc2)=N1` (single isomer, unassigned; enantiomer 1), the Occ in the data set with Mus musculus [8] was determined as 3%; in the data set on Mus musculus [9], 10%; with Mus musculus [10], 0%. For the same compound, the IC50 at Cannabinoid receptor 2 is greater than 5 µM; on Cannabinoid receptor 1 [2], 0.032 µM. This compound also displayed a Drug uptake in the data set with Brain of 685 ng/g. The compound also yielded a concentration at 1 h in data set [7] of 16700 ng/mL.

Regarding `NC(=O)CN/C(=N\S(=O)(=O)c1ccc(Cl)cc1)N1CC(c2ccccc2)C(c2ccc(Cl)cc2)=N1` (racemic) [listing 1 of 2 here], the result in the data set with Mus musculus [11] and in the data set with Mus musculus [12] was Active.

As to `CN/C(=N\S(=O)(=O)c1ccc(Cl)cc1)N1CC(c2ccccc2)C(c2ccc(Cl)cc2)=N1` (racemic) [RAC-IBIPINABANT], the Occ in the data set with Mus musculus [8] stood at 100%; in [14] it was 102%; in the data set with Mus musculus [9], 15%; in the data set on Mus musculus [10] it was 15%. Moreover, the Activity stood at 22% in the data set on Mus musculus [13], 19% in the data set on Mus musculus [15], 25% with Mus musculus [16] and 56% with Mus musculus [17].

For the compound `Cc1c(C(=O)NN2CCCCC2)nn(-c2ccc(Cl)cc2Cl)c1-c1ccc(Cl)cc1` [RIMONABANT], the outcome with Mus musculus [11] and in the data set on Mus musculus [12] was Active. In addition, the Occ came to 100% with Mus musculus [8], 87% in data set [14], 10% in the data set with Mus musculus [9] and 12% with Mus musculus [10]. The concentration at 1 h in data set [18] was 1200 ng/mL; in [19] it was 1080 ng/g.

For the compound `NC(=O)CN/C(=N\S(=O)(=O)c1ccc(Cl)cc1)N1CC(c2ccccc2)C(c2ccc(Cl)cc2)=N1` (racemic) [listing 2 of 2 here], the values for the IC50 at Cannabinoid receptor 2, on Cannabinoid receptor 1 [2] and at Cannabinoid receptor 1 [21] were 5 µM, 0.018 µM and 0.018 µM, respectively. Besides, the Activity was 26% with Mus musculus [20], 17% with Mus musculus [16] and 49% in the data set on Mus musculus [17]. Moreover, the Papp A→B in data set [5] was found to be 1.8 ×10⁻⁶ cm/s. Further, in data set [6], the Papp B→A came to 60.5 ×10⁻⁶ cm/s.
